Data reported in ChEMBL document CHEMBL1131170 (J Med Chem, 1998).
Active and inactive are the calls of the source. The calls are words filed in the database; no cut-off is given here.

What was measured:
[1] = biological target: T1, Protein farnesyltransferase (Homo sapiens, UniProt P49354+P49356); test: inhibitory activity against human Farnesyltransferase; assay type: protein-complex assay
Method in brief: (§1)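 Compounds in 100% DMSO diluted 20-fold, giving 5% DMSO final. Farnesyl transfer measured; IC50 determined.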

[2] = test system: HepG2; test: Inhibition of cholesterol biosynthesis in HepG2 cells at 2.5 uM; assay type: functional; conditions: Homo sapiens
Method in brief: (§2)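 HepG2 cells seeded on day 0; fresh medium with delipidated serum on day 3 and again on day 5, when compounds (DMSO stocks) were added for 4 h. Extracts were separated by silica TLC (petroleum ether–ethyl ether–acetic acid 75:25:1) and quantified by phosphor imaging as cholesterol incorporation.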

[3] = test system: HepG2; test: Inhibition of cholesterol biosynthesis in HepG2 cells at 25 uM; assay type: functional; conditions: Homo sapiens; method in brief: as §2
[4] = biological target: T1, Protein farnesyltransferase; test: Inhibitory activity against human Farnesyltransferase; assay type: protein-complex assay; method in brief: as §1
[5] = biological target: T1, Protein farnesyltransferase; test: Inhibition of human Farnesyltransferase at 100 uM; assay type: protein-complex assay
[6] = biological target: T1, Protein farnesyltransferase; test: (§3) Inhibition of human Farnesyltransferase; assay type: protein-complex assay; method in brief: as §1
[7] = test system: HepG2; test: Inhibition of cholesterol biosynthesis in HepG2 cells at 42 uM; assay type: functional; conditions: Homo sapiens
Method in brief: (§4)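 HepG2 cells seeded at 2 × 10^5/well on day 0, fed delipidated-serum medium on day 3 and again on day 5, when compounds in DMSO were added for 4 h. Labeled with [14C]acetate (3 µCi/mL) for 2 h, then saponified, acidified, petroleum ether extracted twice, TLC on silica (petroleum ether–ethyl ether–acetic acid 75:25:1), phosphor imaging; incorporation into cholesterol.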

[8] = test system: HepG2; test: Inhibition of cholesterol biosynthesis in HepG2 cells at 21 uM; assay type: functional; conditions: Homo sapiens; method in brief: as §4
[9] = Inhibition of human Geranylgeranyl transferase using Ras-CAIL
[10] = biological target: T1, Protein farnesyltransferase; test: Inhibition of human Farnesyltransferase using Ras-CVLS; assay type: protein-complex assay
[11] = inhibition of human Geranylgeranyl transferase using Ras-CVIM
[12] = test system: HepG2; test: Inhibition of cholesterol biosynthesis in HepG2 cells at 106 uM; assay type: functional; conditions: Homo sapiens; method in brief: as §4
[13] = biological target: T1, Protein farnesyltransferase; test: as §3; assay type: protein-complex assay; method in brief: as §1; remark: listed apart in the source
[14] = biological target: T1, Protein farnesyltransferase; test: as §3; assay type: protein-complex assay; method in brief: as §1; remark: listed apart in the source
[15] = test system: HepG2; test: Inhibition of cholesterol biosynthesis in HepG2 cells at 81 uM; assay type: functional; conditions: Homo sapiens; method in brief: as §4
[16] = test system: HepG2; test: Inhibition of cholesterol biosynthesis in HepG2 cells at 32 uM; assay type: functional; conditions: Homo sapiens; method in brief: as §4
[17] = biological target: T1, Protein farnesyltransferase; test: as §3; assay type: protein-complex assay; method in brief: as §1; remark: listed apart in the source
[18] = biological target: T1, Protein farnesyltransferase; test: as §3; assay type: protein-complex assay; method in brief: as §1; remark: listed apart in the source
[19] = biological target: T1, Protein farnesyltransferase; test: as §3; assay type: protein-complex assay; conditions: concentration not given here; method in brief: as §1
[20] = biological target: T1, Protein farnesyltransferase; test: as §3; assay type: protein-complex assay; conditions: concentration not given here; method in brief: as §1; remark: listed apart in the source
[21] = biological target: T1, Protein farnesyltransferase; test: as §3; assay type: protein-complex assay; method in brief: as §1; remark: listed apart in the source
[22] = test system: HepG2; test: Inhibition of cholesterol biosynthesis in HepG2 cells at 16 uM; assay type: functional; conditions: Homo sapiens; method in brief: as §4
[23] = biological target: T1, Protein farnesyltransferase; test: as §3; assay type: protein-complex assay; method in brief: as §1; remark: listed apart in the source
[24] = biological target: T1, Protein farnesyltransferase; test: Inhibition of human Farnesyltransferase, inactive at 100 uM; assay type: protein-complex assay

SMILES | IC50 [1] | IC50 [4] | also measured
CC(C)C(=O)OCC(=O)[C@@]1(O)CCC2C3CCC4=CC(=O)CC[C@]4(C)C3C(=O)C[C@@]21C (stereo not given in full) | 15 µM |  | 
CC(CCCC(C)(C)O)[C@H]1CC[C@H]2C3CC=C4C[C@@H](O)CC[C@]4(C)[C@H]3CC[C@]12C (stereo not given in full) |  |  | inhibition at 2.5 µM [2]: 87%; inhibition at 25 µM [3]: 90%
CC(C)CCCC(C)C1CCC2C3CCC(=O)[C@](C)(CCC(=O)O)C3CC[C@]12C (stereo not given in full) |  | 40 µM | 
CC[C@H]1CC(=O)[C@](C)(CCC(=O)O)C2CC[C@]3(C)C(C(C)CCCC(C)C)CCC3C21 (stereo not given in full) |  | 60 µM | 
CC(=O)OCC(=O)[C@@]1(O)C(C)CC2C3CCC4=CC(=O)C=C[C@]4(C)C3=CC[C@@]21C (stereo not given in full) | 40 µM |  | 
C[C@]12CCC(=O)C=C1CCC1C2C(=O)C[C@@]2(C)C1CCC2(O)C(=O)COC(=O)CCC(=O)O (stereo not given in full) | 24 µM |  | 
CCC(CC)C(=O)OCC(=O)[C@@]1(O)CCC2C3CCC4=CC(=O)CC[C@]4(C)C3C(=O)C[C@@]21C (stereo not given in full) | 56 µM |  | 
C[C@@H]1CC2C3CCC4=CC(=O)C=C[C@]4(C)C3C(=O)C[C@]2(C)[C@]12OCOC21COCO1 (stereo not given in full) | > 100 µM |  | 
CC(C)CCCC(C)C1CCC2C3CCC(=O)C(CCC(=O)O)C3CC[C@]12C (stereo not given in full) |  | 1.2 µM | 
C[C@]12CC(=O)C3C(CCC4=CC(=O)CC[C@@]43C)C1CCC2C(=O)CO (stereo not given in full) | > 100 µM |  | 
C[C@]12CCC(=O)C=C1CC[C@@H]1[C@@H]2[C@@H](O)C[C@@]2(C)[C@H]1CC[C@]2(O)C(=O)COC(=O)CCC(=O)O |  |  | inhibition [5]: 46%
CCOC(=O)C[C@H](C[C@@]1(C)C(=O)CCC2C3CCC(C(C)CCCC(C)C)[C@@]3(C)CCC21)C(=O)O (stereo not given in full) |  | > 100 µM | 
CCC(CC)C(=O)OCC(=O)[C@@]1(O)CCC2C3CCC4=CC(=O)CC[C@]4(C)C3[C@@H](O)C[C@@]21C (stereo not given in full) | > 100 µM |  | 
C[C@]12C=C(C=O)C(=O)C=C1CCC1C2C(=O)C[C@@]2(C)C1CC[C@@]21OCOC12COCO2 (stereo not given in full) | 1.2 µM |  | 
CCOC(=O)C[C@H](C[C@@]1(C)C(=O)C[C@H](CC)C2C3CCC(C(C)CCCC(C)C)[C@@]3(C)CCC21)C(=O)O (stereo not given in full) |  | 40 µM | 
CC(C)CCCC(C)C1CCC2C3CCC(=O)[C@](C)(C[C@@H](CC(=O)O)C(=O)O)C3CC[C@]12C (stereo not given in full) |  |  | IC50 [6]: 0.19 µM
CC(CCC(=O)O)C1CCC2C3C(CC[C@]12C)[C@@](C)(CCC(=O)O)C(=O)C[C@@H]3C (stereo not given in full) |  | 31 µM | 
C[C@]12C=C(C3OCCO3)C(=O)C=C1CCC1C2C(=O)C[C@@]2(C)C1CC[C@@]21OCOC12COCO2 (stereo not given in full) | 38 µM |  | 
CC(C)(CC(=O)O)CC(=O)OCC(=O)[C@@]1(O)CCC2C3CCC4=CC(=O)C=C[C@]4(C)[C@@]3(F)[C@@H](O)C[C@@]21C (stereo not given in full) |  |  | inhibition [5]: 63%
C[C@]12CCC(=O)C=C1CCC1C2C(=O)C[C@@]2(C)C1CC[C@]2(O)C(=O)COC(=O)CC(CC(=O)O)C(=O)O (stereo not given in full) | 50 µM |  | 
CC(=O)OCC(=O)[C@@]1(O)CCC2C3CCC4=CC(=O)CC[C@]4(C)C3CC[C@@]21C (stereo not given in full) |  |  | inhibition [5]: 6%
CC(C)CCCC(C)C1CCC2C3C(CC[C@]12C)[C@@](C)(CCC(=O)O)C(=O)C[C@@H]3C (stereo not given in full) |  | 0.9 µM | 

SMILES | IC50 [1] | IC50 [4] | also measured
CC[C@H]1CC(=O)[C@](C)(C[C@@H](CC(=O)O)C(=O)O)C2CC[C@]3(C)C(C(C)CCCC(C)C)CCC3C21 (stereo not given in full) |  | 3 µM | 
CCOC(=O)C[C@@H]1C[C@@]2(C)C(=CC1=O)CCC1C3CCC(C(C)CCCC(C)C)[C@@]3(C)CCC12 (stereo not given in full) | > 100 µM |  | 
CC[C@H]1CC2=CC(=O)CC[C@]2(C)C2CC[C@]3(C)C(C(C)CCCC(C)C)CCC3C21 (stereo not given in full) | > 100 µM |  | 
C[C@H](CCC(O)C(C)(C)O)[C@H]1CC[C@@]2(C)C3=C(CC[C@]12C)[C@@]1(C)C[C@@H](O)C(=O)C(C)(C)[C@@H]1CC3 (stereo not given in full) [CLAVARINONE] | 15 µM |  | inhibition at 42 µM [7]: 74%; inhibition at 21 µM [8]: 59%; IC50 [9]: 35 µM; IC50 [10]: 8 µM; IC50 [11]: > 50 µM; inhibition at 106 µM [12]: 97%
C[C@H](CCC(O)C(C)(C)O)[C@H]1CC[C@@]2(C)C3=C(CC[C@]12C)[C@@]1(C)C[C@@H](OC(=O)CC(C)(O)CC(=O)O)C(=O)C(C)(C)[C@@H]1CC3 (stereo not given in full) [CLAVARIC ACID] |  |  | FPTase activity (fM ug-1 min-1) [13]: 592; FPTase activity (fM ug-1 min-1) [14]: 7340; inhibition ([14]; concentration not given here): 70%; inhibition at 81 µM [15]: 69%; inhibition at 32 µM [16]: 0%; FPTase activity (fM ug-1 min-1) [17]: 3340; IC50 [9]: 21 µM; IC50 [10]: 0.35 µM; IC50 [11]: > 50 µM; FPTase activity (fM ug-1 min-1) [18]: 3330; inhibition [19]: 81%; inhibition [20]: 84%; FPTase activity (fM ug-1 min-1) [21]: 694; inhibition at 16 µM [22]: 0%; FPTase activity (fM ug-1 min-1) [23]: 2390
C[C@]1(CCC(=O)O)C(=O)CCC2C1C(=O)C[C@@]1(C)C2CC[C@@]12OCOC21COCO1 (stereo not given in full) |  | 29 µM | 
CC(C)CCCC(C)C1CCC2C3CC[C@@H](C(=O)O)[C@](C)(CCC(=O)O)C3CC[C@]12C (stereo not given in full) |  | 21 µM | 
CC(=O)OCC(=O)[C@@]1(O)CCC2C3CCC4=CC(=O)CC[C@]4(C)C3[C@@H](O)C[C@@]21C (stereo not given in full) |  |  | inhibition [5]: 6%
CC(C)C(=O)OCC(=O)C1CCC2C3CCC(=O)[C@](C)(CCC(=O)O)C3C(=O)C[C@]12C (stereo not given in full) |  | 40 µM | 
CC(CCC(=O)O)C1CC[C@H]2[C@@H]3CCC4CC(=O)CC[C@]4(C)[C@H]3CC(=O)[C@]12C (stereo not given in full) |  |  | inhibition [5]: 33%
COC(=O)CC[C@@]1(C)C(=O)C[C@H](C)C2C3CCC(C(C)CCCC(C)C)[C@@]3(C)CCC21 (stereo not given in full) | > 100 µM |  | 
CC(=O)C1CCC2C3CCC(=O)[C@](C)(CCC(=O)O)C3C(=O)C[C@]12C (stereo not given in full) |  | > 100 µM | 
CC(C)(CC(=O)O)CC(=O)OCC(=O)[C@@]1(O)CCC2C3CCC4=CC(=O)CC[C@]4(C)[C@@]3(F)[C@@H](O)C[C@@]21C (stereo not given in full) | 48 µM |  | 
C[C@]1(C(=O)O)C(=O)CCC2C1C(=O)C[C@@]1(C)C2CC[C@@]12OCOC21COCO1 (stereo not given in full) |  | > 100 µM | 
C[C@H]1CC2C3CCC4=CC(=O)C=C[C@]4(C)C3C(=O)C[C@]2(C)[C@]12OCOC21COCO1 (stereo not given in full) | 96 µM |  | 
CC(C)CCCC(C)C1CCC2C3C(CC[C@]12C)[C@@](C)(C[C@@H](CC(=O)O)C(=O)O)C(=O)C[C@@H]3C (stereo not given in full) |  | 0.04 µM | 
CC(C)CCCC(C)C1CCC2C3CCC4=CC(=O)[C@H](CC(=O)O)C[C@]4(C)C3CC[C@]12C (stereo not given in full) | > 100 µM |  | 
CC(C)=CCCC(C)C1CC[C@@]2(C)C3=C(CC[C@]12C)[C@@]1(C)CCC(=O)C(C)(C)C1CC3 (stereo not given in full) | 12 µM |  | 
CC(C)CCCC(C)C1CCC2C3CC=C4C(C)(C)C(=O)CC[C@]4(C)C3CC[C@]12C (stereo not given in full) |  |  | inhibition [24]: inactive
CC(=O)OCC(=O)[C@@]1(O)CC[C@H]2[C@@H]3CCC4=CC(=O)CC[C@]4(C)[C@H]3C(=O)C[C@@]21C [CORTISONE ACETATE] | 12 µM |  | 
COC(=O)CC[C@@]1(C)C(=O)CCC2C1C(=O)C[C@@]1(C)C2CC[C@@]12OCOC21COCO1 (stereo not given in full) |  | 26 µM | 
C[C@]12C=CC(=O)C=C1CC[C@@H]1[C@@H]2[C@@H](O)C[C@@]2(C)[C@H]1CC[C@]2(O)C(=O)COC(=O)CCC(=O)O |  |  | inhibition [5]: 36%
